{"data": "Experimental data gathered from unrelated publications", "target": "Sodium-dependent noradrenaline transporter (SLC6A2, Homo sapiens, UniProt P23975)", "note": "Protocols differ between the studies behind these lines."}
{"Compound": "COC(=O)c1ccc(-n2c(C)cc(C(=O)CSc3ccc(NC(C)=O)cc3)c2C)cc1", "assay": "ligand displacement, radioligand", "setting": "10 µM", "inhibition": "50%"}
{"Compound": "O=C(Nc1ccc(S(=O)(=O)N2CCC(Cl)CC2)cc1)c1ccc([N+](=O)[O-])o1", "assay": "ligand displacement, radioligand", "setting": "10 µM", "inhibition": "28%"}
{"Compound": "CN1CCN(CCCOc2ccc(=O)n(-c3ccc(Cl)c(Cl)c3)n2)CC1", "assay": "ligand displacement", "setting": "1 µM", "inhibition": "14.4%"}
{"Compound": "CCCNc1nc2ccccc2n1Cc1ccc(Cl)cc1", "assay": "ligand displacement", "setting": "10 µM", "inhibition": "21.9%"}
{"Compound": "Clc1ccc(C(c2ccccc2)c2nnnn2CCCCN2CCC(CCc3ccccc3)CC2)cc1 (stereo not drawn)", "assay": "transporter uptake, inhibitor", "system": "HEK293", "setting": "1 µM", "inhibition": "72.4%"}
{"Compound": "O=C(c1ccc(Cl)cc1)N(Cc1ccccc1)C1CCCCC1", "assay": "cell-free assay", "setting": "10 µM", "inhibition": "14.9%"}
{"Compound": "Clc1ccc(C(c2ccc(Cl)cc2)c2nnnn2CCCN2CCC(Cc3ccccc3)CC2)cc1", "assay": "transporter uptake, inhibitor", "system": "HEK293", "setting": "1 µM", "inhibition": "8.36%"}
{"Compound": "CCN(Cc1ccccc1C(F)(F)F)C(=O)C1CCN(S(=O)(=O)c2ccc3[nH]ncc3c2)CC1", "assay": "ligand displacement, radioligand", "setting": "10 µM", "inhibition": "20%"}
{"Compound": "O[C@@H]1[C@H](O)[C@@H]2C[C@@H]2[C@H]1n1cnc2c(NCc3cccc(Cl)c3)nc(C#Cc3ccc(F)c(F)c3)nc21", "assay": "ligand displacement, radioligand", "setting": "10 µM", "inhibition": "51%"}
{"Compound": "O=C1N=C(N2CCCCN2)S/C1=C\\c1ccc(F)cc1O", "assay": "ligand displacement, radioligand", "setting": "10 µM", "inhibition": "< 10%"}
{"Compound": "O[C@@H]1[C@H](O)[C@@H]2C[C@@H]2[C@H]1n1cnc2c(NCc3cccc(Cl)c3)ncnc21", "assay": "ligand displacement, radioligand", "setting": "10 µM", "inhibition": "35%"}
{"Compound": "Fc1ccc(C(c2ccc(F)cc2)c2nnnn2CCCCN2CCC(c3ccccc3)CC2)cc1", "assay": "transporter uptake, inhibitor", "system": "HEK293", "setting": "1 µM", "inhibition": "64.4%"}
